This note sets out measurements from ChEMBL document CHEMBL1137574, “Synthesis and structure-activity relationship for a novel class of potent and selective carbamate-based inhibitors of hormone selective lipase with acute in vivo antilipolytic effects” (J Med Chem, 2007).

The target in one data set is T1, Hormone-sensitive lipase (Homo sapiens, UniProt Q05469).
T1 sequence (Q05469 whole entry): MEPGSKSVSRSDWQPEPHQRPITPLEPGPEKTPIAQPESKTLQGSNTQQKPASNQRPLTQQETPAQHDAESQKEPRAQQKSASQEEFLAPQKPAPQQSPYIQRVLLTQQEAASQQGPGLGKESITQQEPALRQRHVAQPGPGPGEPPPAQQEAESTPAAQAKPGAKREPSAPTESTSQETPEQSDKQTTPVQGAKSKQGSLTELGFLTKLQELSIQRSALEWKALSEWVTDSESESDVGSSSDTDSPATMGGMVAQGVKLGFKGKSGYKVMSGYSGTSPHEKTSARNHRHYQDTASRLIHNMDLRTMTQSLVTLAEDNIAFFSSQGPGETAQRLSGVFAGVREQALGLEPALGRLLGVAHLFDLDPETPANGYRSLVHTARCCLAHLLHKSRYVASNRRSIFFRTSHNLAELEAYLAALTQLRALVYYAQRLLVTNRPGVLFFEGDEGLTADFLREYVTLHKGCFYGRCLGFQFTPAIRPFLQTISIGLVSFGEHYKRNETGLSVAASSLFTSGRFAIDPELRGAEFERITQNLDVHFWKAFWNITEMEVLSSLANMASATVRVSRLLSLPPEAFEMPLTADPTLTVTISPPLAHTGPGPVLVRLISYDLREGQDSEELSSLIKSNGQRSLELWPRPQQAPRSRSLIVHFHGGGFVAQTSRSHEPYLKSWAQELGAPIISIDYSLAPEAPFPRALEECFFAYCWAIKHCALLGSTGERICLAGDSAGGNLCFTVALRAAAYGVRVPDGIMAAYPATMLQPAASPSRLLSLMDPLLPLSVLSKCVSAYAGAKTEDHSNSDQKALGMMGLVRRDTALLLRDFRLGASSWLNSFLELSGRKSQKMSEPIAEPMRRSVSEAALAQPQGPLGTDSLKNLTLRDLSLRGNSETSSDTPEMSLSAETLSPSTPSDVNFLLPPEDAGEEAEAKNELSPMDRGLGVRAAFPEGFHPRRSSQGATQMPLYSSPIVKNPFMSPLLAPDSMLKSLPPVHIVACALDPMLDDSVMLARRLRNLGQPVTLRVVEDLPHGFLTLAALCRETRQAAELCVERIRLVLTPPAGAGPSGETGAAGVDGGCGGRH
In words: Inhibition of recombinant human hormone-sensitive lipase.

A further data set concerns the target Acetylcholinesterase (Homo sapiens, UniProt P22303). In words: Inhibition of acetylcholine esterase. Put shortly: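 Acetylcholinesterase activity measured with acetylthiocholine substrate. Inhibitor at six concentrations in 5-fold steps from a maximum of 100 µM, duplicate measurements averaged. IC50 from variable-slope sigmoidal dose-response fit.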
For the next data set, the target named is Cholinesterase (Homo sapiens, UniProt P06276). The data set is described as follows: Inhibition of butyrylcholine esterase.
The nature of data set [1]: Cmax in Sprague-Dawley rat at 0.5 mg/kg, iv and 1 mg/kg, po. It is filed as ADME, organism-based. The settings on record: in vivo. The method in brief:
(§1)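 Male Sprague-Dawley rats, 12 weeks old, dosed by oral gavage and i.v. in 10% hydroxypropyl cyclodextrin in phosphate buffer pH 7.0, with one rat per time point. Plasma was diluted 1:1 in 10% methanol, centrifuged and quantified by turbulent-flow chromatography–tandem MS against plasma calibration curves (10-3000 ng/mL).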

A short description of data set [2]: Oral bioavailability in Sprague-Dawley rat at 1 mg/kg, po. It is filed as ADME, organism-based. To be noted: in vivo. Put shortly:
as §1

Data set [3] can be described thus: Clearance in Sprague-Dawley rat at 1.1 mg/kg, iv and 2.2 mg/kg, po. It is filed as ADME, organism-based. The settings on record: in vivo. The method in brief: (§2)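 Rat PK study, one rat per time point. Dosed i.v. and p.o. by gavage in 10% hydroxypropyl cyclodextrin in phosphate buffer pH 7.0; one compound was given in 20% Tween 80 plus 5% glucose in phosphate buffer pH 7.0. Plasma was diluted 1:1 with 10% methanol and centrifuged, then quantified by turbulent-flow chromatography–MS/MS against plasma calibration curves spanning 10-3000 ng/mL.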

A short description of data set [4]: Oral bioavailability in Sprague-Dawley rat at 2.2 mg/kg, po. It is filed as ADME, organism-based. The settings on record: in vivo. The method in brief:
as §2

Acetylcholinesterase, sequence (P22303 whole entry): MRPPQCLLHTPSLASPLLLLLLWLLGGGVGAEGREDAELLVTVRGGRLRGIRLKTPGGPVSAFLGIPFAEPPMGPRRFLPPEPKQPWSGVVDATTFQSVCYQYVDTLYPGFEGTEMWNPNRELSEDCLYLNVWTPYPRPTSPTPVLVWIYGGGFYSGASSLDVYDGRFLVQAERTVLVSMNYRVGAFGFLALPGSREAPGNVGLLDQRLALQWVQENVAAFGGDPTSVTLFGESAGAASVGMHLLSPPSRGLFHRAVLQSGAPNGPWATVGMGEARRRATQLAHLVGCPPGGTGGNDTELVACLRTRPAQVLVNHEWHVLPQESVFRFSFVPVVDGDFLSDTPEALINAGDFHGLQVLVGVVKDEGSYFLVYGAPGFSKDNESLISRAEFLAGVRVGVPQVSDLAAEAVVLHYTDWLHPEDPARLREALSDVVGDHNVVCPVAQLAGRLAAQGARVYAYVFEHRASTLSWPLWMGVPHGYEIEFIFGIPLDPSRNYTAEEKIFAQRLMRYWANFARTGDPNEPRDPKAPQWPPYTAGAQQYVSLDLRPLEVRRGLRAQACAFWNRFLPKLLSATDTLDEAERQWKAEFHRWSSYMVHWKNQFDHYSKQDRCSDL
Cholinesterase, sequence (P06276 whole entry): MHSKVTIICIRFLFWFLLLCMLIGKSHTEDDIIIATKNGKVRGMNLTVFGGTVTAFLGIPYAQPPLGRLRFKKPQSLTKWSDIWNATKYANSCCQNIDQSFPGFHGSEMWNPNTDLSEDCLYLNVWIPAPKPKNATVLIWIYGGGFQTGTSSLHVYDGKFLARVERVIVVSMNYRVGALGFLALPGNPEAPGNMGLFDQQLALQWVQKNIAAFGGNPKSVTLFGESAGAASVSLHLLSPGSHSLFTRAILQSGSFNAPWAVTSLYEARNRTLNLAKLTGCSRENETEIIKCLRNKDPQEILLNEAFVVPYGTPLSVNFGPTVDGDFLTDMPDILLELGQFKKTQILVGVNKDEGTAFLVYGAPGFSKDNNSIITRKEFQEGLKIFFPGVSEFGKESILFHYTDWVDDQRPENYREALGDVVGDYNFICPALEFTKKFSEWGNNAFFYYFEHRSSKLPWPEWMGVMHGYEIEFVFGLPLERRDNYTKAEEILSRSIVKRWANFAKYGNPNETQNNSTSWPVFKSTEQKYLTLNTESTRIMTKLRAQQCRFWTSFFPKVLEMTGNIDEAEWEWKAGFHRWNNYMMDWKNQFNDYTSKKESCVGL

One may read the IC50 as the concentration needed to halve the response being measured. For the compound `CC1CCCCN1C(=O)Oc1ccc(Oc2ccc(C(F)(F)F)cn2)cc1` (stereo not drawn), the IC50 on Hormone-sensitive lipase is > 5 µM; against Acetylcholinesterase, > 50 µM; on Cholinesterase it was > 50 µM.

Take `CN(C(=O)Oc1ccc(Oc2ccc(Cl)cn2)cc1)c1ccccc1`: the IC50 against Acetylcholinesterase and against Cholinesterase was > 50 µM each time.

Turning to `COc1ccccc1N(C)C(=O)Oc1ccc(Oc2ccc(C(F)(F)F)cn2)cc1`, the IC50 at Acetylcholinesterase and against Cholinesterase was > 50 µM throughout.

`CCCCNC(=O)Oc1ccc(Oc2ncc(Cl)cc2Cl)cc1`: the IC50 was > 50 µM on Acetylcholinesterase and 19 µM against Cholinesterase.

`CCN(C(=O)Oc1ccc(Oc2ccc(C(F)(F)F)cn2)cc1)c1ccccc1`: the IC50 on Hormone-sensitive lipase was > 5 µM.

Turning to `CN(C(=O)Oc1ccc(Oc2ccc(C(F)(F)F)cn2)cc1)c1cccc(Cl)c1`, the concentration for half-maximal inhibition (IC50) at Acetylcholinesterase and at Cholinesterase was > 50 µM each time.

Regarding `CC(C)N(C)C(=O)Oc1ccc(Oc2ccc(C(F)(F)F)cn2)cc1`, the IC50 on Hormone-sensitive lipase is > 5 µM; at Acetylcholinesterase it was > 50 µM; at Cholinesterase it was > 50 µM.

`CN(C(=O)Oc1ccc(Oc2ncc(Cl)cc2Cl)cc1)c1ccccc1`: the IC50 at Acetylcholinesterase and at Cholinesterase was > 50 µM in each case.

For `O=C(Oc1ccc(Oc2ccc(C(F)(F)F)cn2)cc1)N1CCCC1`, the IC50 on Acetylcholinesterase and on Cholinesterase was > 50 µM in each case.

As to `CN(C(=O)Oc1ccc(Oc2c(Cl)cncc2Cl)cc1)c1ccccc1`, the IC50 against Acetylcholinesterase and on Cholinesterase was > 50 µM each time.

`CN(C(=O)Oc1ccc(Oc2ccc(C(F)(F)F)cn2)cc1)C1CCCCC1`: the IC50 at Hormone-sensitive lipase is > 5 µM; against Acetylcholinesterase, > 50 µM; on Cholinesterase, > 50 µM.

With `CN(C)C(=O)Oc1ccc(Oc2ncc(Cl)cc2Cl)cc1`, the IC50 at Hormone-sensitive lipase, against Acetylcholinesterase and against Cholinesterase was > 50 µM in each case.

As for `O=C(Oc1ccc(Oc2ccc(C(F)(F)F)cn2)cc1)N1CCc2ccccc21`, the results for the IC50 at Hormone-sensitive lipase, against Acetylcholinesterase and against Cholinesterase were > 3 µM, > 50 µM and > 50 µM, respectively.

For the compound `CN(C(=O)Oc1ccc(Nc2ccc(C(F)(F)F)cn2)cc1)c1ccccc1`, the IC50 on Acetylcholinesterase and against Cholinesterase was > 50 µM each time.

For the compound `O=C(Oc1ccc(Oc2ccc(C(F)(F)F)cn2)cc1)N1CCCCC1`, the figures for the half-maximal inhibitory concentration (IC50) on Acetylcholinesterase and against Cholinesterase were > 50 µM and 8.2 µM, respectively.

As usually defined, the Cmax is the highest concentration seen after dosing. The bioavailability is dose-corrected exposure relative to a reference, in per cent. With `O=C(Oc1ccc(Oc2ccc(C(F)(F)F)cn2)cc1)N1CCOCC1`, the IC50 on Acetylcholinesterase and at Cholinesterase was > 50 µM in each case. Also, the Cmax in data set [1] turned out to be 21 ng/mL. In data set [2], the bioavailability stood at 12%.

With `Cc1ccccc1N(C)C(=O)Oc1ccc(Oc2ccc(C(F)(F)F)cn2)cc1`, the IC50 against Acetylcholinesterase and on Cholinesterase was > 50 µM in each case.

In the case of `CN(C(=O)Oc1ccc(Oc2ccc(C(F)(F)F)cn2)cc1)c1ccc(Cl)cc1`, the IC50 against Acetylcholinesterase and on Cholinesterase was > 50 µM each time.

On to `CN(C(=O)Oc1ccc(Oc2ccc(C(F)(F)F)cn2)cc1)c1ccccc1`, for which the IC50 on Acetylcholinesterase and at Cholinesterase was > 50 µM in each case. Further, the clearance in data set [3] was determined as 61 mL/min/kg. For the same compound, in data set [4], the bioavailability amounted to 16%.

Regarding `O=C(Oc1ccc(Oc2ccc(C(F)(F)F)cn2)cc1)N1CCc2ccccc2C1`, the half-inhibitory concentration (IC50) on Acetylcholinesterase and at Cholinesterase was > 50 µM throughout.

Take `O=C(Oc1ccc(Oc2ncc(Cl)cc2Cl)cc1)N1CCCC1`: the IC50 against Acetylcholinesterase and against Cholinesterase was > 50 µM throughout.

On to `CN(Cc1ccccc1)C(=O)Oc1ccc(Oc2ccc(C(F)(F)F)cn2)cc1`, for which the IC50 at Acetylcholinesterase and at Cholinesterase was > 50 µM each time.

Consider `CN(C(=O)Oc1ccc(Oc2ccccc2)cc1)c1ccccc1`, for which the IC50 at Hormone-sensitive lipase is > 5 µM; against Acetylcholinesterase, > 50 µM; at Cholinesterase, > 50 µM.

With `O=C(Oc1ccc(Oc2ccc(C(F)(F)F)cn2)cc1)N1CCC(Cc2ccccc2)CC1`, on Cholinesterase, the IC50 was > 50 µM.

With `CN(C(=O)Oc1ccc(Oc2ccc(C(F)(F)F)cn2)cc1)c1ccccc1Cl`, the IC50 on Acetylcholinesterase and against Cholinesterase was > 50 µM in each case.

With `COc1ccc(N(C)C(=O)Oc2ccc(Oc3ccc(C(F)(F)F)cn3)cc2)cc1`, the IC50 against Acetylcholinesterase and against Cholinesterase was > 50 µM each time.

For `O=C(c1ccccc1)C1CCN(C(=O)Oc2ccc(Oc3ccc(C(F)(F)F)cn3)cc2)CC1`, the IC50 on Cholinesterase is > 50 µM.

Regarding `CN(C(=O)Oc1ccc(Oc2ncc(C(F)(F)F)cc2Cl)cc1)c1ccccc1`, the IC50 at Acetylcholinesterase and on Cholinesterase was > 50 µM in each case.

As to `CC1CN(C(=O)Oc2ccc(Oc3ccc(C(F)(F)F)cn3)cc2)CC(C)O1` (stereo not drawn), the IC50 on Acetylcholinesterase and at Cholinesterase was > 50 µM each time.

Regarding `Cc1cccc(N(C)C(=O)Oc2ccc(Oc3ccc(C(F)(F)F)cn3)cc2)c1`, the IC50 at Acetylcholinesterase and against Cholinesterase was > 50 µM throughout.

Consider `CN(C(=O)Oc1ccc(Oc2ccc(C(F)(F)F)cn2)cc1)C(C)(C)C`, for which the IC50 on Hormone-sensitive lipase was > 5 µM; against Acetylcholinesterase, > 50 µM; at Cholinesterase, > 50 µM.

In the case of `CC1CCN(C(=O)Oc2ccc(Oc3ccc(C(F)(F)F)cn3)cc2)CC1`, the IC50 against Acetylcholinesterase and against Cholinesterase was > 50 µM throughout.

Consider `O=C(Oc1ccc(Oc2ccc(C(F)(F)F)cn2)cc1)N1Cc2ccccc2C1`, for which the IC50 against Acetylcholinesterase and on Cholinesterase was > 50 µM in each case.

Turning to `O=C(Oc1ccc(Oc2ccc(C(F)(F)F)cn2)cc1)N1CCCc2ccc(C(F)(F)F)cc21`, the IC50 on Hormone-sensitive lipase is > 5 µM; against Acetylcholinesterase, > 50 µM; at Cholinesterase it was > 50 µM.

As to `O=C(Oc1ccc(Oc2ncc(Cl)cc2Cl)cc1)N1CCOCC1`, the concentration for half-maximal inhibition (IC50) at Acetylcholinesterase and against Cholinesterase was > 50 µM in each case.

As for `CC1CCCN(C(=O)Oc2ccc(Oc3ccc(C(F)(F)F)cn3)cc2)C1` (stereo not drawn), the IC50 against Acetylcholinesterase and at Cholinesterase was > 50 µM in each case.

Consider `Cc1ccc(N(C)C(=O)Oc2ccc(Oc3ccc(C(F)(F)F)cn3)cc2)cc1`, for which the 50% inhibitory concentration (IC50) on Acetylcholinesterase and against Cholinesterase was > 50 µM in each case.
